Published values of several laboratories.
Target: Serine/threonine-protein kinase PAK 1 (PAK1, Homo sapiens, UniProt Q13153)

| SMILES | assay | conditions | measurement | value |
| --- | --- | --- | --- | --- |
| Cc1ccc(C(=O)Nc2ccc(CN3CCN(C)CC3)c(C(F)(F)F)c2)cc1C#Cc1cnc2cccnn12 | enzyme activity, inhibitor | 23.5 nM | remaining activity | 100% |
| O=C(Nc1cnn(-c2csc(C(=O)NC3COC3)c2)c1)Nc1ccccc1Cl | enzyme activity, inhibitor | 5 µM | remaining activity | 106% |
| CS(=O)(=O)NCC[C@H](NC(=O)c1cncc2c1cnn2-c1ccc(F)cc1)c1ccnc(S(C)(=O)=O)c1 | cell-free assay, competition with immobilised ligand | 1 µM | remaining binding | 88% |
| O=S(=O)(Nc1cc(Sc2ncn[nH]2)c(O)c2ccccc12)c1ccc(-c2ccccc2)cc1 | enzyme activity, inhibitor | 1 µM | remaining activity | ≥ 75% |
| Nc1cnc(N2CCc3cc(S(=O)(=O)Nc4c(F)cc(Cl)cc4F)cc(N4CCCC4=O)c32)nc1 | cell-free assay, competition with immobilised ligand | 1 µM | remaining binding | 89% |
| Cc1cc(NC(=O)c2cccc3cc(-c4cccc5[nH]nc(N)c45)ccc23)ccc1F | enzyme activity, inhibitor | 0.1 µM | activity vs control | 94% |
| CC(C)(C)c1nc(-c2cccc(NS(=O)(=O)c3c(F)cccc3F)c2F)c(-c2ccnc(N)n2)s1 | enzyme activity, inhibitor, radiometric | 1 µM | remaining activity | 91% |
| COc1cc2ncnc(Nc3ccc(Oc4ccccc4)cc3C)c2cc1OC | enzyme activity, inhibitor | 1 µM | inhibition | 4% |
| Cc1c(C(=O)O)cc(-c2ccc(C3CCNCC3)cc2)c2ccc(-c3ccc(C(F)(F)F)cc3)cc12 | cell-free assay, competition with immobilised ligand | 1 µM | remaining binding | 100% |
| CC(C)(O)[C@H]1CC[C@H](Nc2ccc3ncc(-c4cccc(C(F)(F)F)c4)n3n2)CC1 | enzyme activity, inhibitor | 1 µM | remaining activity | 92.7% |
| CC(=O)C1=C(C)N(c2cccc(C(F)(F)F)c2)C(=O)N[C@@H]1c1ccc(C#N)nc1 | cell-free assay, competition with immobilised ligand | 1 µM | remaining binding | 91.2% |
| CS(=O)(=O)Nc1cccc(-c2csc(NC(=O)CSc3nc4nccnc4c(=O)n3CCc3ccccc3)n2)c1 | enzyme activity, inhibitor | 10 µM | inhibition | -2% |
| O=C1Nc2ccc(Cl)cc2C1=Cc1cc(Cl)c(O)c(Cl)c1 | cell-free assay | 0.5 µM | remaining signal | 97.2% |
| COc1ccc2c(c1)O[C@@H](c1ccc(OC)c(OC)c1)C[C@H]2NC(=O)C1(c2ccc3c(c2)OC(F)(F)O3)CC1 | cell-free assay, competition with immobilised ligand | 1 µM | remaining binding | 89% |
| C=CC(=O)Nc1cc(Nc2nccc(Nc3cc(Cl)c(F)cc3C(C)(C)O)n2)c(OC)cc1N1CC[C@@H](N(C)C)C1 | enzyme activity, inhibitor | 1 µM | inhibition | -9% |
| N#CCCc1ccc2c(c1)-c1[nH]c3ccc([N+](=O)[O-])cc3c1CC(=O)N2 | cell-free assay | 0.5 µM | remaining signal | 52.1% |
| CCOCCn1cc(C(=O)Nc2ccc(-n3nc(-c4cccnc4)cc3C(F)(F)F)cn2)ccc1=O | cell-free assay, competition with immobilised ligand | 1 µM | remaining binding | 96% |
| Cc1ccc(Nc2nccc(N(C)c3ccc4c(C)n(C)nc4c3)n2)cc1S(N)(=O)=O | cell-free assay, inhibitor | 0.5 µM | remaining signal | 89.1% |
| CN(C)C1CCN(CC#Cc2nn(C3CCCC3)c3nc(NCc4ccccc4)ncc23)C1 (stereo not shown) | enzyme activity, inhibitor, FRET | 1 µM | inhibition | 4% |
